Assay results reported in ChEMBL document CHEMBL5724801, “EUbOPEN Chemogenomics Library - Multiplex” (2024).
Where “and” joins values, the source holds several entries; their conditions need not be identical. Identical values can stand only once.

Legend:
Assay type in all cases: toxicity, cell-based
[1] = tested on: U2OS; assay: Multiplex assay against U2OS; conditions: human
Method in brief: (§1)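 Hoechst33342, BioTracker Green Microtubule Cytoskeleton Dye, MitoTracker Red and Annexin V Alexa Fluor 680 were added to live cells at seeding, and imaging on a CQ1 microscope at 37°C and 5% CO2 followed compound addition. Gating by CellPathfinder machine learning separated cells into Hoechst high-intensity objects or normal cells, then normal cells into healthy, pyknosed or fragmented nuclei, then pyknosed cells into mitotic or apoptotic. Per cents of healthy-nucleus cells are reported for the tubulin, mitochondrial-mass and membrane-permeability phenotypes.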

[2] = tested on: HEK-293T; assay: Multiplex assay against HEK293T; conditions: human; method in brief: as §1
[3] = tested on: Fibroblast; assay: Multiplex assay against human fibroblast; method in brief: as §1
[4] = 12 h, 1 µM, compound concentration 1 uM
[5] = 12 h, 10 µM, compound concentration 10 uM
[6] = 24 h, 1 µM, compound concentration 1 uM
[7] = 24 h, 10 µM, compound concentration 10 uM
[8] = 48 h, 1 µM, compound concentration 1 uM
[9] = 48 h, 10 µM, compound concentration 10 uM

Cc1c(CC(=O)O)c2cccnc2n1Cc1ccc(S(C)(=O)=O)cc1C(F)(F)F [FEVIPIPRANT]
Population Apoptotic (%) [1, 4]: 80% and 50%
Population Fragmented Nuclei (%) [1, 4]: 25% and 22%
Population Healthy Nuclei (%) [1, 4]: 64% and 72%
Population Hoechst High Intensity Objects (%) [1, 4]: 1%
Population Membrane Permeable-Phenotype (%) [1, 4]: 2% and 8%
Population Mitochondria Different-Phenotype (%) [1, 4]: 2% and 1%
Population Mitotic Cells (%) [1, 4]: 19% and 50%
Population Normal (%) [1, 4]: 98%
Population Pyknosed Nuclei (%) [1, 4]: 9% and 5%
Population Tubulin-Different-Phenotype (%) [1, 4]: 0% and 9%
Total Cell Count [1, 4]: 224 and 118
Population Apoptotic (%) [1, 5]: 90% and 100%
Population Fragmented Nuclei (%) [1, 5]: 27% and 22%
Population Healthy Nuclei (%) [1, 5]: 65% and 73%
Population Hoechst High Intensity Objects (%) [1, 5]: 2% and 0%
Population Membrane Permeable-Phenotype (%) [1, 5]: 3% and 8%
Population Mitochondria Different-Phenotype (%) [1, 5]: 0% and 3%
Population Mitotic Cells (%) [1, 5]: 9% and 0%
Population Normal (%) [1, 5]: 97% and 99%
Population Pyknosed Nuclei (%) [1, 5]: 7% and 3%
Population Tubulin-Different-Phenotype (%) [1, 5]: 1% and 4%
Total Cell Count [1, 5]: 287 and 116
Population Apoptotic (%) [1, 6]: 80% and 66%
Population Fragmented Nuclei (%) [1, 6]: 20% and 17%
Population Healthy Nuclei (%) [1, 6]: 71% and 74%
Population Hoechst High Intensity Objects (%) [1, 6]: 2% and 0%
Population Membrane Permeable-Phenotype (%) [1, 6]: 1% and 9%
Population Mitochondria Different-Phenotype (%) [1, 6]: 3% and 0%
Population Mitotic Cells (%) [1, 6]: 20% and 33%
Population Normal (%) [1, 6]: 97% and 100%
Population Pyknosed Nuclei (%) [1, 6]: 8%
Population Tubulin-Different-Phenotype (%) [1, 6]: 1% and 10%
Total Cell Count [1, 6]: 256 and 145
Population Apoptotic (%) [1, 7]: 96% and 100%
Population Fragmented Nuclei (%) [1, 7]: 20% and 12%
Population Healthy Nuclei (%) [1, 7]: 70% and 78%
Population Hoechst High Intensity Objects (%) [1, 7]: 0% and 1%
Population Membrane Permeable-Phenotype (%) [1, 7]: 5% and 8%
Population Mitochondria Different-Phenotype (%) [1, 7]: 3% and 2%
Population Mitotic Cells (%) [1, 7]: 3% and 0%
Population Normal (%) [1, 7]: 99% and 98%
Population Pyknosed Nuclei (%) [1, 7]: 8%
Population Tubulin-Different-Phenotype (%) [1, 7]: 3%
Total Cell Count [1, 7]: 326 and 119
Population Apoptotic (%) [1, 8]: 65% and 90%
Population Fragmented Nuclei (%) [1, 8]: 18% and 20%
Population Healthy Nuclei (%) [1, 8]: 71% and 67%
Population Hoechst High Intensity Objects (%) [1, 8]: 2%
Population Membrane Permeable-Phenotype (%) [1, 8]: 4% and 8%
Population Mitochondria Different-Phenotype (%) [1, 8]: 3% and 5%
Population Normal (%) [1, 8]: 97%
Population Pyknosed Nuclei (%) [1, 8]: 10% and 12%
Population Tubulin-Different-Phenotype (%) [1, 8]: 2% and 9%
Total Cell Count [1, 8]: 379 and 187
Population Apoptotic (%) [1, 9]: 91% and 100%
Population Fragmented Nuclei (%) [1, 9]: 17% and 15%
Population Healthy Nuclei (%) [1, 9]: 73% and 76%
Population Hoechst High Intensity Objects (%) [1, 9]: 1% and 3%
Population Membrane Permeable-Phenotype (%) [1, 9]: 4% and 5%
Population Mitochondria Different-Phenotype (%) [1, 9]: 3% and 1%
Population Mitotic Cells (%) [1, 9]: 8% and 0%
Population Normal (%) [1, 9]: 98% and 96%
Population Pyknosed Nuclei (%) [1, 9]: 8%
Population Tubulin-Different-Phenotype (%) [1, 9]: 3%
Total Cell Count [1, 9]: 408 and 158
Population Apoptotic (%) [2, 4]: 27% and 41%
Population Fragmented Nuclei (%) [2, 4]: 6% and 7%
Population Healthy Nuclei (%) [2, 4]: 83% and 79%
Population Hoechst High Intensity Objects (%) [2, 4]: 5% and 7%
Population Membrane Permeable-Phenotype (%) [2, 4]: 0%
Population Mitochondria Different-Phenotype (%) [2, 4]: 32% and 52%
Population Mitotic Cells (%) [2, 4]: 72% and 58%
Population Normal (%) [2, 4]: 94% and 92%
Population Pyknosed Nuclei (%) [2, 4]: 9% and 12%
Population Tubulin-Different-Phenotype (%) [2, 4]: 22% and 16%
Total Cell Count [2, 4]: 471 and 370
Population Apoptotic (%) [2, 5]: 33% and 52%
Population Fragmented Nuclei (%) [2, 5]: 5% and 11%
Population Healthy Nuclei (%) [2, 5]: 80% and 75%
Population Hoechst High Intensity Objects (%) [2, 5]: 6% and 10%
Population Membrane Permeable-Phenotype (%) [2, 5]: 0%
Population Mitochondria Different-Phenotype (%) [2, 5]: 46% and 66%
Population Mitotic Cells (%) [2, 5]: 66% and 47%
Population Normal (%) [2, 5]: 93% and 89%
Population Pyknosed Nuclei (%) [2, 5]: 13% and 12%
Population Tubulin-Different-Phenotype (%) [2, 5]: 29% and 32%
Total Cell Count [2, 5]: 417 and 303
Population Apoptotic (%) [2, 6]: 22% and 43%
Population Fragmented Nuclei (%) [2, 6]: 8% and 7%
Population Healthy Nuclei (%) [2, 6]: 81% and 82%
Population Hoechst High Intensity Objects (%) [2, 6]: 3% and 4%
Population Membrane Permeable-Phenotype (%) [2, 6]: 1% and 0%
Population Mitochondria Different-Phenotype (%) [2, 6]: 18% and 37%
Population Mitotic Cells (%) [2, 6]: 77% and 56%
Population Normal (%) [2, 6]: 96% and 95%
Population Pyknosed Nuclei (%) [2, 6]: 10%
Population Tubulin-Different-Phenotype (%) [2, 6]: 18% and 14%
Total Cell Count [2, 6]: 637 and 457
Population Apoptotic (%) [2, 7]: 33% and 50%
Population Fragmented Nuclei (%) [2, 7]: 8% and 9%
Population Healthy Nuclei (%) [2, 7]: 80% and 81%
Population Hoechst High Intensity Objects (%) [2, 7]: 5% and 11%
Population Membrane Permeable-Phenotype (%) [2, 7]: 0%
Population Mitochondria Different-Phenotype (%) [2, 7]: 31% and 44%
Population Mitotic Cells (%) [2, 7]: 66% and 50%
Population Normal (%) [2, 7]: 94% and 88%
Population Pyknosed Nuclei (%) [2, 7]: 10% and 8%
Population Tubulin-Different-Phenotype (%) [2, 7]: 20%
Total Cell Count [2, 7]: 499 and 334
Population Apoptotic (%) [2, 8]: 16% and 20%
Population Fragmented Nuclei (%) [2, 8]: 13% and 11%
Population Healthy Nuclei (%) [2, 8]: 79% and 82%
Population Hoechst High Intensity Objects (%) [2, 8]: 1% and 2%
Population Membrane Permeable-Phenotype (%) [2, 8]: 2% and 0%
Population Mitochondria Different-Phenotype (%) [2, 8]: 12% and 16%
Population Mitotic Cells (%) [2, 8]: 83% and 79%
Population Normal (%) [2, 8]: 98% and 97%
Population Pyknosed Nuclei (%) [2, 8]: 7% and 6%
Population Tubulin-Different-Phenotype (%) [2, 8]: 12% and 10%
Total Cell Count [2, 8]: 1065 and 713
Population Apoptotic (%) [2, 9]: 29% and 45%
Population Fragmented Nuclei (%) [2, 9]: 14%
Population Healthy Nuclei (%) [2, 9]: 78% and 77%
Population Hoechst High Intensity Objects (%) [2, 9]: 4% and 7%
Population Membrane Permeable-Phenotype (%) [2, 9]: 0% and 1%
Population Mitochondria Different-Phenotype (%) [2, 9]: 24% and 22%
Population Mitotic Cells (%) [2, 9]: 70% and 55%
Population Normal (%) [2, 9]: 95% and 92%
Population Pyknosed Nuclei (%) [2, 9]: 7% and 8%
Population Tubulin-Different-Phenotype (%) [2, 9]: 14% and 17%
Total Cell Count [2, 9]: 794 and 491
Population Apoptotic (%) [3, 4]: 44% and 25%
Population Fragmented Nuclei (%) [3, 4]: 22% and 33%
Population Healthy Nuclei (%) [3, 4]: 60% and 48%
Population Hoechst High Intensity Objects (%) [3, 4]: 3%
Population Mitochondria Different-Phenotype (%) [3, 4]: 3% and 12%
Population Mitotic Cells (%) [3, 4]: 55% and 74%
Population Normal (%) [3, 4]: 96%
Population Pyknosed Nuclei (%) [3, 4]: 18% and 17%
Population Tubulin-Different-Phenotype (%) [3, 4]: 20% and 56%
Total Cell Count [3, 4]: 156
Population Apoptotic (%) [3, 5]: 34% and 22%
Population Fragmented Nuclei (%) [3, 5]: 10% and 21%
Population Healthy Nuclei (%) [3, 5]: 71% and 54%
Population Hoechst High Intensity Objects (%) [3, 5]: 3% and 5%
Population Membrane Permeable-Phenotype (%) [3, 5]: 1% and 9%
Population Mitochondria Different-Phenotype (%) [3, 5]: 4% and 6%
Population Mitotic Cells (%) [3, 5]: 65% and 77%
Population Normal (%) [3, 5]: 96% and 94%
Population Pyknosed Nuclei (%) [3, 5]: 17% and 23%
Population Tubulin-Different-Phenotype (%) [3, 5]: 25% and 55%
Total Cell Count [3, 5]: 132 and 139
Population Apoptotic (%) [3, 6]: 55% and 52%
Population Fragmented Nuclei (%) [3, 6]: 14% and 35%
Population Healthy Nuclei (%) [3, 6]: 66% and 47%
Population Hoechst High Intensity Objects (%) [3, 6]: 3%
Population Membrane Permeable-Phenotype (%) [3, 6]: 1% and 4%
Population Mitochondria Different-Phenotype (%) [3, 6]: 5% and 8%
Population Mitotic Cells (%) [3, 6]: 44% and 48%
Population Normal (%) [3, 6]: 96%
Population Pyknosed Nuclei (%) [3, 6]: 19% and 17%
Population Tubulin-Different-Phenotype (%) [3, 6]: 23% and 50%
Total Cell Count [3, 6]: 156 and 150
Population Apoptotic (%) [3, 7]: 57% and 31%
Population Fragmented Nuclei (%) [3, 7]: 16% and 22%
Population Healthy Nuclei (%) [3, 7]: 67% and 55%
Population Hoechst High Intensity Objects (%) [3, 7]: 1% and 7%
Population Membrane Permeable-Phenotype (%) [3, 7]: 1% and 5%
Population Mitochondria Different-Phenotype (%) [3, 7]: 2% and 5%
Population Mitotic Cells (%) [3, 7]: 42% and 68%
Population Normal (%) [3, 7]: 98% and 92%
Population Pyknosed Nuclei (%) [3, 7]: 16% and 21%
Population Tubulin-Different-Phenotype (%) [3, 7]: 24% and 52%
Total Cell Count [3, 7]: 130 and 146
Population Apoptotic (%) [3, 8]: 65% and 63%
Population Fragmented Nuclei (%) [3, 8]: 16% and 39%
Population Healthy Nuclei (%) [3, 8]: 67% and 47%
Population Hoechst High Intensity Objects (%) [3, 8]: 5% and 6%
Population Membrane Permeable-Phenotype (%) [3, 8]: 0% and 4%
Population Mitochondria Different-Phenotype (%) [3, 8]: 4% and 8%
Population Mitotic Cells (%) [3, 8]: 35% and 36%
Population Normal (%) [3, 8]: 94% and 93%
Population Pyknosed Nuclei (%) [3, 8]: 16% and 12%
Population Tubulin-Different-Phenotype (%) [3, 8]: 16% and 47%
Total Cell Count [3, 8]: 132 and 157
Population Apoptotic (%) [3, 9]: 73% and 58%
Population Fragmented Nuclei (%) [3, 9]: 22% and 32%
Population Healthy Nuclei (%) [3, 9]: 62% and 53%
Population Hoechst High Intensity Objects (%) [3, 9]: 2%
Population Membrane Permeable-Phenotype (%) [3, 9]: 0% and 3%
Population Mitochondria Different-Phenotype (%) [3, 9]: 3% and 2%
Population Mitotic Cells (%) [3, 9]: 26% and 41%
Population Normal (%) [3, 9]: 97%
Population Pyknosed Nuclei (%) [3, 9]: 14%
Population Tubulin-Different-Phenotype (%) [3, 9]: 29% and 52%
Total Cell Count [3, 9]: 132 and 171
